Experimental data gathered from unrelated publications.
Protocols differ between the studies behind these lines.
HTR5A: 5-hydroxytryptamine receptor 5A (HTR5A, Homo sapiens, UniProt P47898)
PIK3CD: Phosphatidylinositol 4,5-bisphosphate 3-kinase catalytic subunit delta isoform (PIK3CD, Homo sapiens, UniProt O00329)
DRD4: D(4) dopamine receptor (DRD4, Homo sapiens, UniProt P21917)

SMILES	target	effect on	mode	method	notes	endpoint	result
CS(=O)(=O)C1(CNCc2ccc(Cl)c3cccnc23)CC1	HTR5A	ligand displacement	–	radioligand	–	Ki	126 nM
CN1CCN(c2ccc(Nc3ncc4cc(C#N)c(=O)n(C5CCCC5)c4n3)cc2)CC1	Calcium/calmodulin-dependent protein kinase type 1 (CAMK1, Homo sapiens, UniProt Q14012)	enzyme activity	inhibitor	–	–	IC50	> 10000 nM
Cc1cnc(-c2ccc(-c3ccc(NC(=O)Nc4c(F)cc(F)cc4F)cc3F)c3c2C(=O)NC3)[nH]1	Tyrosine-protein kinase BTK (BTK, Homo sapiens, UniProt Q06187)	binding	–	competition with immobilised ligand	–	Kd	27 nM
C=CC(=O)N1CCC(C(=O)N(C)CC(=O)N2CCN(c3nc(-c4cnc(N)nc4C(F)F)nc(N4CCOCC4)n3)CC2)CC1	PIK3CD	binding	–	competition with immobilised ligand	–	Kd	2.2 nM
CC(=O)CC(=O)SCCNC(=O)CCNC(=O)[C@H](O)C(C)(C)COP(=O)(O)OP(=O)(O)OC[C@H]1O[C@@H](n2cnc3c(N)ncnc32)[C@H](O)[C@@H]1OP(=O)(O)O	IVD (Homo sapiens, UniProt P26440)	binding	–	absorbance	–	Kd	~18000 nM
COc1ccccc1N1CCN(CCCCN2CCc3ccccc3C2=O)CC1	DRD4	ligand displacement	–	radioligand	–	Ki	6 nM
COc1ccc(CCC2=NCCN2CCc2ccccc2)cc1	DRD4	ligand displacement	–	radioligand	–	Ki	501 nM
CC[C@@H]1C(=O)OC[C@@H]1Cc1cncn1C	Cytochrome P450 2E1 (CYP2E1, Homo sapiens, UniProt P05181)	binding	–	–	–	Kd	26500 nM
CCCCN1CCC(COC(=O)c2ccc(N)c(OCF)c2)CC1	HTR5A	cell-free assay	–	radioligand	–	Ki	> 10000 nM
COc1cc(F)cc2c(N3CCN4c5ccccc5OC[C@@H]4C3)c(C#N)nnc12 (single isomer, unassigned)	Metabotropic glutamate receptor 8 (GRM8, Homo sapiens, UniProt O00222)	calcium signal	positive allosteric modulator	–	–	EC50	> 30000 nM
CC(C)c1nc2cc(OCCCCN3CCN(c4cccc5c4OCCO5)CC3)ccc2s1	HTR5A	ligand displacement	–	radioligand	–	Ki	330 nM
O=C1c2ccccc2CCN1CCCCN1CCN(c2ccccn2)CC1	DRD4	ligand displacement	–	radioligand	–	Ki	14.5 nM
Cc1ncsc1-c1ccc(CNC(=O)[C@@H]2C[C@@H](O)CN2C(=O)[C@@H](NC(=O)CCCCCCCCCC(=O)N2CCN(CC[C@H](NC(=O)C3(N)CCN(c4ncnc5[nH]ccc45)CC3)c3ccc(Cl)cc3)CC2)C(C)(C)C)cc1	RAC-beta serine/threonine-protein kinase (AKT2, Homo sapiens, UniProt P31751)	binding	–	competition with immobilised ligand	–	Kd	360 nM
CC[C@H](NC(=O)[C@H](CS(=O)(=O)CC1CC1)N[C@@H](c1ccc(F)cc1)C(F)(F)F)C(=O)C(=O)NC1CC1	Cathepsin F (Homo sapiens, UniProt Q9UBX1)	enzyme activity	inhibitor	fluorescence	with preincubation	Ki	4.7 nM
CC(=O)N[C@@H](Cc1ccccc1)C(=O)N1CCC[C@H]1C(=O)N1CCC[C@H]1C(=O)N1CCC[C@H]1C(=O)N1CCC[C@H]1C(=O)O	Vasodilator-stimulated phosphoprotein (VASP, Homo sapiens, UniProt P50552)	binding	–	fluorescence	–	Kd	800000 nM
CCn1c(-c2nc3cc(C(=O)N4CCC[C@@H](N)C4)cc(OC)c3n2C)cc2cccnc21	Nuclear receptor subfamily 1 group I member 2 (NR1I2, Homo sapiens, UniProt O75469)	reporter gene	agonist	luciferase	–	EC50	> 50100 nM
COc1ccc(F)cc1C(=O)NCc1ccc(-c2nn([C@@H](C)C(F)(F)F)c(N)c2C(N)=O)cc1	Tyrosine-protein kinase BTK (BTK, Homo sapiens, UniProt Q06187, C481T)	phosphorylation in cells	inhibitor	–	–	IC50	7.1 nM
C=CC(=O)N1CCC(C(=O)NCC(=O)N2CCN(c3nc(-c4cnc(N)nc4C(F)F)nc(N4CCOCC4)n3)CC2)CC1	PIK3CD	binding	–	competition with immobilised ligand	–	Kd	0.71 nM
CC1=C(O)C(=O)OC1C (centres unmarked)	OR8D1 (Homo sapiens, UniProt Q8WZ84, del306-308)	cAMP	agonist	luciferase	–	EC50	4500 nM
Clc1ccc(CNC[C@H]2CCn3ccnc3C2)c2ncccc12	HTR5A	ligand displacement	–	radioligand	–	Ki	3240 nM
